In ChEMBL document CHEMBL3085765, “The synthesis, antiviral, cytostatic and cytotoxic evaluation of a new series of acyclonucleotide analogues with a 1,2,3-triazole linker” (Eur J Med Chem, 2013):

Columns and labels:
Type in all cases: functional, cell-based
CCRF-CEM = assay: Cytostatic activity against human CEM cells after 3 days by coulter ZI particle counting analysis; conditions: 72 h
Procedure, shortened: (§1)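 Cells seeded in 96-well plates and grown with or without serial dilutions of compound, 2 days for L1210 and 3 days for CEM and HeLa. IC50 taken as concentration inhibiting cell proliferation by 50%.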

HeLa = assay: Cytostatic activity against human HeLa cells after 3 days by coulter ZI particle counting analysis; conditions: 72 h; procedure, shortened: as §1
L1210 = assay: Cytostatic activity against mouse L1210 cells after 2 days by coulter ZI particle counting analysis; conditions: L1210, 48 h; procedure, shortened: as §1

Row | Compound | IC50 (CCRF-CEM) [µM] | IC50 (HeLa) [µM] | IC50 (L1210) [µM]
1 | CCOP(=O)(OCC)C(O)Cn1cc(Cn2ncc(=O)[nH]c2=O)nn1 (centres undefined) | > 200 | > 200 | > 200
2 | O=C(c1ccccc1)n1c(=O)c2ccccc2n(Cc2cn(CCCP(=O)(O)O)nn2)c1=O | > 200 | > 200 | > 200
3 | CCOP(=O)(CCCn1cc(Cn2ncc(=O)[nH]c2=O)nn1)OCC | > 200 | > 200 | > 200
4 | CCOP(=O)(CCn1cc(Cn2ccccc2=O)nn1)OCC | > 200 | > 200 | > 200
5 | CCOP(=O)(Cn1cc(Cn2cnc3c2c(=O)n(C)c(=O)n3C)nn1)OCC | > 200 | > 200 | > 200
6 | CCOP(=O)(OCC)C(O)CCn1cc(Cn2c(Cl)nc3c2c(=O)n(C)c(=O)n3C)nn1 (centres undefined) | > 200 | > 200 | > 200
7 | CCOP(=O)(OCC)C(O)Cn1cc(Cn2c(=O)c3c(ncn3C)n(C)c2=O)nn1 (centres undefined) | > 200 | > 200 | > 200
8 | CCOP(=O)(CCn1cc(Cn2c(Cl)nc3c2c(=O)n(C)c(=O)n3C)nn1)OCC | > 200 | 200 | > 200
9 | CCOP(=O)(CCCn1cc(Cn2cc(C(C)=O)c3ccccc32)nn1)OCC | 4.54 | 19 | 164
10 | CCOP(=O)(Cn1cc(Cn2c(Cl)nc3c2c(=O)n(C)c(=O)n3C)nn1)OCC | > 200 | > 200 | > 200
11 | CCOP(=O)(Cn1cc(Cn2c(=O)c3c(ncn3C)n(C)c2=O)nn1)OCC | > 200 | ≥ 149 | > 200
12 | CCOP(=O)(Cn1cc(Cn2cc(C(C)=O)c3ccccc32)nn1)OCC | 2.78 | 11 | 72
13 | CCOP(=O)(CC(O)Cn1cc(Cn2cnc3c2c(=O)n(C)c(=O)n3C)nn1)OCC (centres undefined) | > 200 | > 200 | > 200
14 | CCOP(=O)(Cn1cc(Cn2cnc3cc(C)c(C)cc32)nn1)OCC | 97 | 42 | > 200
15 | CCOP(=O)(Cn1cc(Cn2c(=O)n(C(=O)c3ccccc3)c(=O)c3ccccc32)nn1)OCC | ≥ 72 | ≥ 89 | > 200
16 | CCOP(=O)(CC(O)Cn1cc(Cn2c(=O)n(C(=O)c3ccccc3)c(=O)c3ccccc32)nn1)OCC (centres undefined) | 72 | > 200 | > 200
17 | CCOP(=O)(OCC)C(O)CCn1cc(Cn2cc(C)c(=O)[nH]c2=O)nn1 (centres undefined) | > 200 | > 200 | > 200
18 | CCOP(=O)(OCC)C(O)CCn1cc(Cn2c(=O)c3c(ncn3C)n(C)c2=O)nn1 (centres undefined) | > 200 | > 200 | > 200
19 | CCOP(=O)(CCCCn1cc(Cn2ccc(NC(C)=O)nc2=O)nn1)OCC | > 200 | > 200 | > 200
20 | CCOP(=O)(CCCn1cc(Cn2cnc3cc(C)c(C)cc32)nn1)OCC | 14 | 101 | 189
21 | CCOP(=O)(OCC)C(O)Cn1cc(Cn2cc(C(C)=O)c3ccccc32)nn1 (centres undefined) | 21 | > 200 | > 200
22 | Cn1c(=O)c2c(nc(Cl)n2Cc2cn(CCCP(=O)(O)O)nn2)n(C)c1=O | > 200 | > 200 | > 200

Row | Compound | IC50 (CCRF-CEM) [µM] | IC50 (HeLa) [µM] | IC50 (L1210) [µM]
23 | CCOP(=O)(CCCCn1cc(Cn2cnc3cc(C)c(C)cc32)nn1)OCC | 24.7 | 172 | > 200
24 | CCOP(=O)(OCC)C(O)Cn1cc(Cn2ccccc2=O)nn1 (centres undefined) | > 200 | > 200 | > 200
25 | CCOP(=O)(OCC)C(O)CCn1cc(Cn2ncc(=O)[nH]c2=O)nn1 (centres undefined) | > 200 | > 200 | > 200
26 | CCOP(=O)(CC(O)Cn1cc(Cn2ccccc2=O)nn1)OCC (centres undefined) | > 200 | > 200 | > 200
27 | CCOP(=O)(CCCCn1cc(Cn2cc(C(C)=O)c3ccccc32)nn1)OCC | 12 | > 200 | 200
28 | CCOP(=O)(OCC)C(O)Cn1cc(Cn2cnc3c2c(=O)n(C)c(=O)n3C)nn1 (centres undefined) | > 200 | > 200 | > 200
29 | CCOP(=O)(Cn1cc(Cn2ccccc2=O)nn1)OCC | > 200 | > 200 | > 200
30 | CCOP(=O)(CCCCn1cc(Cn2c(Cl)nc3c2c(=O)n(C)c(=O)n3C)nn1)OCC | > 200 | > 200 | > 200
31 | CCOP(=O)(CCCn1cc(Cn2ccccc2=O)nn1)OCC | > 200 | > 200 | > 200
32 | CCOP(=O)(CCCn1cc(Cn2c(=O)c3c(ncn3C)n(C)c2=O)nn1)OCC | > 200 | > 200 | > 200
33 | O=c1ccn(Cc2cn(CCCCP(=O)(O)O)nn2)c(=O)[nH]1 | > 200 | > 200 | > 200
34 | CCOP(=O)(CCCCn1cc(Cn2ccc(=O)[nH]c2=O)nn1)OCC | > 200 | > 200 | > 200
35 | CCOP(=O)(CCCCn1cc(Cn2cc(C)c(=O)[nH]c2=O)nn1)OCC | > 200 | > 200 | > 200
36 | CCOP(=O)(CC(O)Cn1cc(Cn2cc(C(C)=O)c3ccccc32)nn1)OCC (centres undefined) | 43 | 97 | > 200
37 | CCOP(=O)(OCC)C(O)Cn1cc(Cn2c(=O)n(C(=O)c3ccccc3)c(=O)c3ccccc32)nn1 (centres undefined) | ≥ 77 | > 200 | > 200
38 | CCOP(=O)(CCn1cc(Cn2cc(C(C)=O)c3ccccc32)nn1)OCC | 11.4 | 18 | 197
39 | CCOP(=O)(OCC)C(O)CCn1cc(Cn2cc(C(C)=O)c3ccccc32)nn1 (centres undefined) | 100 | > 200 | 124
40 | CCOP(=O)(CC(O)Cn1cc(Cn2c(=O)c3c(ncn3C)n(C)c2=O)nn1)OCC (centres undefined) | > 200 | > 200 | > 200
41 | Cc1cc2ncn(Cc3cn(CCCP(=O)(O)O)nn3)c2cc1C | > 200 | > 200 | > 200
42 | Cn1c(=O)c2c(ncn2Cc2cn(CC(O)P(=O)(O)O)nn2)n(C)c1=O (centres undefined) | > 200 | > 200 | > 200
43 | CCOP(=O)(CC(O)Cn1cc(Cn2cnc3cc(C)c(C)cc32)nn1)OCC (centres undefined) | 78 | ≥ 150 | > 200
44 | CCOP(=O)(CC(O)Cn1cc(Cn2c(Cl)nc3c2c(=O)n(C)c(=O)n3C)nn1)OCC (centres undefined) | > 200 | > 200 | > 200

The next lines start with the values.

Row | IC50 (CCRF-CEM) [µM] | IC50 (HeLa) [µM] | IC50 (L1210) [µM] | Compound
45 | > 200 | > 200 | > 200 | CCOP(=O)(CCCCn1cc(Cn2ccccc2=O)nn1)OCC
46 | > 200 | > 200 | > 200 | CCOP(=O)(OCC)C(O)CCn1cc(Cn2ccc(NC(C)=O)nc2=O)nn1 (centres undefined)
47 | > 200 | > 200 | > 200 | CCOP(=O)(CCCCn1cc(Cn2cnc3c2c(=O)n(C)c(=O)n3C)nn1)OCC
48 | 70 | > 200 | > 200 | CCOP(=O)(OCC)C(O)CCn1cc(Cn2c(=O)n(C(=O)c3ccccc3)c(=O)c3ccccc32)nn1 (centres undefined)
49 | > 200 | > 200 | > 200 | CCOP(=O)(CCn1cc(Cn2ncc(=O)[nH]c2=O)nn1)OCC
50 | > 200 | > 200 | > 200 | CCOP(=O)(CCCCn1cc(Cn2c(=O)c3c(ncn3C)n(C)c2=O)nn1)OCC
51 | > 200 | 159 | > 200 | CCOP(=O)(CCn1cc(Cn2c(=O)c3c(ncn3C)n(C)c2=O)nn1)OCC
52 | > 200 | > 200 | > 200 | CCOP(=O)(OCC)C(O)CCn1cc(Cn2ccc(=O)[nH]c2=O)nn1 (centres undefined)
53 | > 200 | > 200 | > 200 | CCOP(=O)(CCCn1cc(Cn2c(Cl)nc3c2c(=O)n(C)c(=O)n3C)nn1)OCC
54 | > 200 | > 200 | > 200 | CCOP(=O)(CCCCn1cc(Cn2ncc(=O)[nH]c2=O)nn1)OCC
55 | > 200 | > 200 | > 200 | CCOP(=O)(CC(O)Cn1cc(Cn2ncc(=O)[nH]c2=O)nn1)OCC (centres undefined)
56 | > 200 | > 200 | > 200 | CCOP(=O)(CCn1cc(Cn2cnc3c2c(=O)n(C)c(=O)n3C)nn1)OCC
57 | > 200 | > 200 | > 200 | CCOP(=O)(Cn1cc(Cn2ncc(=O)[nH]c2=O)nn1)OCC
58 | > 200 | > 200 | > 200 | CCOP(=O)(OCC)C(O)CCn1cc(Cn2cnc3c2c(=O)n(C)c(=O)n3C)nn1 (centres undefined)
59 | > 200 | > 200 | > 200 | Nc1ncnc2c1ncn2Cc1cn(CCCCP(=O)(O)O)nn1
60 | > 200 | > 200 | > 200 | CCOP(=O)(CCCn1cc(Cn2cnc3c2c(=O)n(C)c(=O)n3C)nn1)OCC
61 | > 200 | > 200 | > 200 | O=C(c1ccccc1)n1c(=O)ccn(Cc2cn(CCCP(=O)(O)O)nn2)c1=O
62 | > 200 | > 200 | > 200 | CCOP(=O)(OCC)C(O)Cn1cc(Cn2cnc3cc(C)c(C)cc32)nn1 (centres undefined)
63 | > 200 | > 200 | > 200 | CCOP(=O)(CCCCn1cc(Cn2cnc3c(N)ncnc32)nn1)OCC
64 | > 200 | > 200 | > 200 | CCOP(=O)(OCC)C(O)Cn1cc(Cn2c(Cl)nc3c2c(=O)n(C)c(=O)n3C)nn1 (centres undefined)
65 | 23.4 | > 200 | ≥ 200 | CCOP(=O)(CCn1cc(Cn2cnc3cc(C)c(C)cc32)nn1)OCC
66 | > 200 | > 200 | > 200 | CCOP(=O)(OCC)C(O)CCn1cc(Cn2ccccc2=O)nn1 (centres undefined)
67 | > 200 | > 200 | > 200 | Cc1cn(Cc2cn(CCCCP(=O)(O)O)nn2)c(=O)[nH]c1=O
68 | 163 | > 200 | > 200 | CCOP(=O)(OCC)C(O)CCn1cc(Cn2cnc3cc(C)c(C)cc32)nn1 (centres undefined)
